The values below come from ChEMBL document CHEMBL1147111, “In vitro and in vivo activities of synthetic trioxolanes against major human schistosome species” (Antimicrob Agents Chemother, 2007).

For data set [1], the system named is Schistosoma mansoni. In words: Antischistosomal activity against NMRI mouse adult Schistosoma mansoni infection model assessed as reduction of female worm burden at 400 mg/kg, po after 28 days. Format: functional. Details: scale not given: the % may be the effect or the level left. Summed up:
(§1)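 Mice with a Liberian-strain S. mansoni infection were dosed at 49 days postinfection with a single oral dose of compound suspended in 7% Tween 80/3% ethanol. Groups held 3–5 animals, with untreated controls. At 28 days posttreatment, animals were killed by bleeding. Worms in liver and mesenteric veins were removed, sexed and counted. Reductions were calculated against controls and tested by Kruskal-Wallis.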

The test system of another data set is Mus musculus. In words: Toxicity in NMRI mouse with adult Schistosoma mansoni infection at 400 mg/kg, po after 48 to 96 hrs. Format: organism-based. Details: dose 400 mg/kg, route oral. Particulars: in vivo. Summed up:
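Mice carrying a 49-day S. mansoni (Liberian strain) infection were given a single oral 400 mg/kg dose as a suspension in 7% Tween 80/3% ethanol. Deaths occurring 48–96 h after treatment were recorded.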

In data set [2] the test system is Schistosoma mansoni. Nature of the data set: Reduction of motor activity of Schistosoma mansoni at 20 ug/ml after 72 hrs. Format: functional, organism-based. Summed up: (§2)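 Adult S. mansoni (Liberian strain, 49-day-old) were held two males and two females per well, in duplicate, in Hanks' balanced salt solution with 20% calf serum, 300 IU/ml penicillin and 300 μg/ml streptomycin. Drug was given at 20 μg/ml final from a 1 mg/ml stock in 60% DMSO; solvent control was 1.2% DMSO. Incubation was at 37°C in 5% CO2. Worms were scored under a dissecting microscope at 24, 48 and 72 h for death, motor activity and tegument.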

Data set [3] concerns Schistosoma mansoni. Nature of the data set: Antischistosomal activity against Schistosoma mansoni assessed as worm death at 20 ug/ml after 72 hrs. Format: functional, organism-based. Summed up:
as §2

The subject of data set [4] is Schistosoma mansoni. Nature of the data set: Antischistosomal activity against NMRI mouse juvenile Schistosoma mansoni infection model assessed as number of cured mouse at 200 mg/kg, po after 28 days. Format: functional, organism-based. Details: dose 200 mg/kg. Summed up:
(§3)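 Juvenile-infection model: mice carrying Liberian-strain S. mansoni got one oral dose at day 21 postinfection, as a suspension in 7% Tween 80/3% ethanol. There were 3–5 per group, plus untreated controls. Necropsy by exsanguination followed 28 days after treatment. Liver and mesenteric-vein worms were collected, sexed and counted. Total and female burden reductions were calculated versus controls, with Kruskal-Wallis testing.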

Data set [5] relates to Schistosoma mansoni. Nature of the data set: Antischistosomal activity against NMRI mouse juvenile Schistosoma mansoni infection model assessed as reduction of female worm burden at 200 mg/kg, po after 28 days. Format: functional. Details: scale not given: the % may be the effect or the level left. Summed up: as §3
Data set [6] has as its system Schistosoma mansoni. In words: Antischistosomal activity against Schistosoma mansoni assessed as worm death at 20 ug/ml after 24 hrs. Format: functional, organism-based. Summed up:
as §2

The subject of data set [7] is Schistosoma mansoni. In words: Antischistosomal activity against NMRI mouse adult Schistosoma mansoni infection model assessed as reduction of total worm burden at 400 mg/kg, po after 28 days. Format: functional. Details: scale not given: the % may be the effect or the level left. Summed up: as §1
Data set [8] has as its system Schistosoma mansoni. Nature of the data set: Antischistosomal activity against NMRI mouse juvenile Schistosoma mansoni infection model assessed as reduction of total worm burden at 200 mg/kg, po after 28 days. Format: functional. Also on record: scale not given: the % may be the effect or the level left. Summed up:
as §3

The subject of data set [9] is Schistosoma mansoni. Nature of the data set: Tegumental alteration in Schistosoma mansoni at 20 ug/ml after 72 hrs. Format: functional, organism-based. Summed up:
as §2

Data set [10] relates to Schistosoma mansoni. In words: Antischistosomal activity against NMRI mouse adult Schistosoma mansoni infection model assessed as number of cured mouse at 400 mg/kg, po after 28 days. Also on record: dose 400 mg/kg. Format: functional, organism-based. Summed up: as §1
Data set [11] relates to Schistosoma mansoni. In words: Antischistosomal activity against Syrian golden hamster adult Schistosoma mansoni infection model assessed as reduction of female worm burden at 200 mg/kg, po after 28 days. Details: scale not given: the % may be the effect or the level left. Format: functional. Summed up: (§4)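 Hamsters infected with Liberian-strain S. mansoni were treated once orally at 21 days (juvenile lines) or 49 days (adult lines) postinfection. Doses were 50, 100 or 200 mg/kg, in 7% Tween 80/3% ethanol suspension. Groups had 3–4 animals, with untreated controls. After 28 days, animals were bled out. Worms from liver and mesenteric veins were sexed and counted, and cures and burden reductions versus controls were recorded (Kruskal-Wallis).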

The test system of data set [12] is Schistosoma mansoni. In words: Antischistosomal activity against Syrian golden hamster adult Schistosoma mansoni infection model assessed as reduction of female worm burden at 50 mg/kg, po after 28 days. Format: functional. Details: scale not given: the % may be the effect or the level left. Summed up: as §4
Data set [13] relates to Schistosoma mansoni. In words: Antischistosomal activity against Syrian golden hamster juvenile Schistosoma mansoni infection model assessed as reduction of female worm burden at 200 mg/kg, po after 28 days. Format: functional. Also on record: scale not given: the % may be the effect or the level left. Summed up:
as §4

Data set [14] relates to Schistosoma mansoni. Nature of the data set: Antischistosomal activity against Syrian golden hamster adult Schistosoma mansoni infection model assessed as reduction of female worm burden at 100 mg/kg, po after 28 days. Details: scale not given: the % may be the effect or the level left. Format: functional. Summed up:
as §4

The test system of data set [15] is Schistosoma mansoni. Nature of the data set: Antischistosomal activity against Syrian golden hamster adult Schistosoma mansoni infection model assessed as number of cured mouse at 100 mg/kg, po after 28 days. Also on record: dose 100 mg/kg. Format: functional, organism-based. Summed up:
as §4

For data set [16], the system named is Schistosoma mansoni. In words: Antischistosomal activity against Syrian golden hamster juvenile Schistosoma mansoni infection model assessed as reduction of female worm burden at 50 mg/kg, po after 28 days. Format: functional. Details: scale not given: the % may be the effect or the level left. Summed up:
as §4

The test system of data set [17] is Schistosoma mansoni. Nature of the data set: Antischistosomal activity against Syrian golden hamster adult Schistosoma mansoni infection model assessed as reduction of total worm burden at 100 mg/kg, po after 28 days. Format: functional. Details: scale not given: the % may be the effect or the level left. Summed up:
as §4

The test system of data set [18] is Schistosoma mansoni. In words: Antischistosomal activity against Syrian golden hamster juvenile Schistosoma mansoni infection model assessed as reduction of total worm burden at 100 mg/kg, po after 28 days. Format: functional. Details: scale not given: the % may be the effect or the level left. Summed up:
as §4

Data set [19] concerns Schistosoma mansoni. In words: Antischistosomal activity against Syrian golden hamster adult Schistosoma mansoni infection model assessed as reduction of total worm burden at 50 mg/kg, po after 28 days. Format: functional. Details: scale not given: the % may be the effect or the level left. Summed up: as §4
Data set [20] has as its system Schistosoma mansoni. Nature of the data set: Antischistosomal activity against Syrian golden hamster juvenile Schistosoma mansoni infection model assessed as number of cured mouse at 50 mg/kg, po after 28 days. Format: functional, organism-based. Details: dose 50 mg/kg. Summed up: as §4
Data set [21] relates to Schistosoma mansoni. In words: Antischistosomal activity against Syrian golden hamster juvenile Schistosoma mansoni infection model assessed as number of cured mouse at 100 mg/kg, po after 28 days. Format: functional, organism-based. Details: dose 100 mg/kg. Summed up: as §4
Data set [22] relates to Schistosoma mansoni. Nature of the data set: Antischistosomal activity against Syrian golden hamster adult Schistosoma mansoni infection model assessed as number of cured mouse at 200 mg/kg, po after 28 days. Format: functional, organism-based. Also on record: dose 200 mg/kg. Summed up: as §4
The test system of data set [23] is Schistosoma mansoni. Nature of the data set: Antischistosomal activity against Syrian golden hamster adult Schistosoma mansoni infection model assessed as number of cured mouse at 50 mg/kg, po after 28 days. Format: functional, organism-based. Also on record: dose 50 mg/kg. Summed up:
as §4

Data set [24] relates to Schistosoma mansoni. In words: Antischistosomal activity against Syrian golden hamster juvenile Schistosoma mansoni infection model assessed as reduction of female worm burden at 100 mg/kg, po after 28 days. Format: functional. Details: scale not given: the % may be the effect or the level left. Summed up: as §4
The subject of data set [25] is Schistosoma mansoni. Nature of the data set: Antischistosomal activity against Syrian golden hamster juvenile Schistosoma mansoni infection model assessed as reduction of total worm burden at 50 mg/kg, po after 28 days. Format: functional. Details: scale not given: the % may be the effect or the level left. Summed up:
as §4

Data set [26] deals with Schistosoma mansoni. In words: Antischistosomal activity against Syrian golden hamster juvenile Schistosoma mansoni infection model assessed as reduction of total worm burden at 200 mg/kg, po after 28 days. Format: functional. Also on record: scale not given: the % may be the effect or the level left. Summed up: as §4

Molecules are shown by their SMILES. The source made the active and inactive calls. No cut-off for these calls is given here.

As for `NC[C@H]1CC[C@]2(CC1)OOC1(O2)C2CC3CC(C2)CC1C3` (stereo partly specified), the Activity in the data set with Schistosoma mansoni [1] is reported as 25%; in the data set with Mus musculus, “Toxic”; in the data set with Schistosoma mansoni [5], 83.7%; with Schistosoma mansoni [7], 16.6%; in the data set with Schistosoma mansoni [8] it was 85%. Also, the outcome in the data set with Schistosoma mansoni [2], in the data set on Schistosoma mansoni [4] and in the data set on Schistosoma mansoni [6] was inactive. The outcome in the data set on Schistosoma mansoni [3] and with Schistosoma mansoni [9] was Active.

Take `C1CCC2(CC1)OOC1(O2)C2CC3CC(C2)CC1C3` (stereo unspecified): the Activity in the data set on Schistosoma mansoni [1] is 29.3%; with Schistosoma mansoni [5], 79.2%; in the data set with Schistosoma mansoni [7] it was 29.1%; in the data set with Schistosoma mansoni [8] it was 82%. Moreover, the result with Schistosoma mansoni [4] and with Schistosoma mansoni [10] was inactive.

With `Oc1ccc([C@H]2CC[C@]3(CC2)OO[C@]2(O3)C3CC4CC(C3)CC2C4)cc1`, the Activity was determined as 64.9% with Schistosoma mansoni [1]; 69.7% with Schistosoma mansoni [11]; 36.7% in the data set on Schistosoma mansoni [12]; 86.4% in the data set on Schistosoma mansoni [13]; 41.2% with Schistosoma mansoni [14]; 78.7% in the data set on Schistosoma mansoni [16]. Besides, the Activity in the data set on Schistosoma mansoni [17] stood at 52.4%; in the data set with Schistosoma mansoni [5], 96.2%; in the data set on Schistosoma mansoni [18], 84%; in the data set on Schistosoma mansoni [19], 46.6%; in the data set with Schistosoma mansoni [7], 52.2%; with Schistosoma mansoni [8], 95.4%. The Activity is reported as 80.5% in the data set with Schistosoma mansoni [24], 82.7% in the data set on Schistosoma mansoni [25] and 86.5% in the data set with Schistosoma mansoni [26]. The outcome in the data set with Schistosoma mansoni [4], with Schistosoma mansoni [15], in the data set on Schistosoma mansoni [20], in the data set with Schistosoma mansoni [10], with Schistosoma mansoni [21] and in the data set on Schistosoma mansoni [22] was inactive. In the data set with Schistosoma mansoni [23], the outcome was inactive.

For the compound `C1CCC2(CC1)OOC1(CCCCC1)O2`, the result in the data set on Schistosoma mansoni [4] was inactive. Also, the Activity in the data set on Schistosoma mansoni [5] is reported as 26.4%; with Schistosoma mansoni [8], 22.9%.
